OX1R antag-1 = blocks the human orexin 1 receptor; inhibition, % at 5 µM; CHO/OX1R cells, Fluo-8 calcium fluorescence, orexin A; actives 0.43% (n = 330,000); AID 434989; O43613;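 active means inhibition above its plate's threshold, mean inhibition of all tested compounds on the plate plus 3 SD, cut at about 37% in these data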;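 further: 0% = orexin A challenge wells and 100% = SB-334867-A antagonist wells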
OX1R antag-2 = antagonists of human orexin 1 receptor (OX1R). inhibition, % at 6.6 µM. actives 1.8% (n = 330,000). AID 485270. OX1R-expressing cells, FRET antagonist read-out; in the data active means inhibition mostly above about 38%, no sharp cut-off; inactive means mostly below about 40%;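 further: 0% = agonist challenge alone and 100% = reference antagonist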
TAAR1 antag = human TAAR1 antagonism. Q96RJ0. actives 1.5% (n = 360,000). CHO RD-HGA16 TAAR1, Fluo-8 calcium fluorescence, antagonist. inhibition, % at 3 µM;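 active means inhibition above a per-plate cutoff, the mean inhibition of test compounds on that plate plus 3 SD, cut at about 49% in these data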;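 further: 0% = DMSO plus EC80 beta-PEA response and 100% = DMSO alone without agonist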
Target sequence (Q96RJ0 whole entry, looked up): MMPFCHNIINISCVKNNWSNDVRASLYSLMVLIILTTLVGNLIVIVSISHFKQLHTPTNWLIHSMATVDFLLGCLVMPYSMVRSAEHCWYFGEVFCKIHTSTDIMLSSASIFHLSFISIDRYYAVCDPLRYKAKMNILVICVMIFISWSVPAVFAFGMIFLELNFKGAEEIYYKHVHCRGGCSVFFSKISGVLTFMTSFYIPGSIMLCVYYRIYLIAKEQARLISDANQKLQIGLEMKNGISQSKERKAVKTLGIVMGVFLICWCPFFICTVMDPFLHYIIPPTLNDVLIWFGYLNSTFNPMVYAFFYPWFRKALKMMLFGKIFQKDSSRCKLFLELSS
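Test system: hTAAR1-expressing CHO RD-HGA16 cells, Gα16-coupled; Probe or stimulus: EC80 β-phenethylamine stimulus; Compound dosing: single nominal final test compound concentration of 3 µM; Timing: 140 s kinetic read after compound, 140 s after agonist; Signal: Fluo-8 calcium-sensitive fluorescence; Measure: % inhibition of agonist calcium response; Controls: DMSO and EC80 PEA controls.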
GPR7 antagonist = human neuropeptides B/W receptor 1 antagonism | P48145 | GPR7-expressing cells, fluorescence antagonist assay | inhibition, % at 4.4 µM | actives 1.1% (n = 290,000); in the data active means inhibition above about 16%, passing the limit was not always enough;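 further: cells stimulated with the agonist NPW; 0% = agonist with vehicle and 100% = vehicle without agonist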
Target sequence (P48145 whole entry, looked up): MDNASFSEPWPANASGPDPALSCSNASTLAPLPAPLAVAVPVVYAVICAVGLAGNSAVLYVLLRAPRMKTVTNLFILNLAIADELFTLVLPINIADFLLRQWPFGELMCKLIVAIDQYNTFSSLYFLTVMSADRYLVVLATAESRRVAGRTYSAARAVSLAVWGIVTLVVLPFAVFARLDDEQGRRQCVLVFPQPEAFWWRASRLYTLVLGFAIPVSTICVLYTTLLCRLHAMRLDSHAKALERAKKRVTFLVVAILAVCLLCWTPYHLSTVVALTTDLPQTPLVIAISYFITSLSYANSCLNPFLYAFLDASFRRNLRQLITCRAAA
TAAR1 agonist = human TAAR1 agonism. Q96RJ0. CHO RD-HGA16 TAAR1, Fluo-8 calcium fluorescence; vehicle wells 0%, saturating PEA agonist 100%. actives 0.99% (n = 360,000). activation, % at 3 µM;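 active means activation above the mean activation of all test compounds in the run plus 3 SD, cut at about 38% in these data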
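System: CHO-derived RD-HGA16 cells with stable Gα16 and human TAAR1 / Times: 17-24 h plating, Fluo-8 75 min 37 °C, 30 min RT / Technique: calcium-sensitive Fluo-8 signal, excitation 470-495, emission 515-575 nm / Measure: % activation relative to PEA EC100 response / Benchmarks: DMSO and PEA EC100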
CHO parental Ca = signal in parental CHO cells, OX1R antagonist counter-screen. inhibition, % at 5.6 µM. AID 463079. actives 0.63% (n = 330,000). parental CHO-K1, ATP-induced calcium, Fluo-8 fluorescence;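 active means inhibition above that plate's mean sample inhibition plus 3 SD, cut at about 26% in these data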;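 further: 0% = ATP-challenged DMSO wells and 100% = DMSO wells without ATP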
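Test system: untransfected parental CHO cell line. Compound: one dose, 5.6 µM nominal. Detection: intracellular calcium via Fluo-8 no-wash fluorescent dye. Measure: % inhibition. Benchmarks: ATP-challenged DMSO wells low, unchallenged DMSO wells high.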
GPR7 antag cf = human GPR7 antagonism, confirmation assay | actives 52% (n = 2,400) | shares compounds with GPR7 antagonist | AID 1952 | GPR7-expressing cells, calcium fluorescence antagonist mode | inhibition, % at 4.4 µM; in the data active means inhibition above about 24%;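 further: stimulated with the GPR7 agonist NPW; 0% = agonist plus vehicle and 100% = vehicle alone without agonist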
MCHR1 antagonist = counter-screen for GPR7 antagonists: antagonists of human MCHR1. shares compounds with GPR7 antagonist. MCHR1-expressing cells, fluorescence antagonist assay. inhibition, % at 4.4 µM. actives 62% (n = 2,400); in the data active means inhibition above about 22%;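 further: 0% = vehicle with agonist and 100% = vehicle without agonist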
* hit, by the source's call; / = no result given. This is a sample that favours compounds with a hit; in the whole collection about 4.6% have one here.

SMILES	OX1R antag-1	OX1R antag-2	TAAR1 antag	GPR7 antagonist	TAAR1 agonist	CHO parental Ca	GPR7 antag cf	MCHR1 antagonist
O=C(Cn1cc(C(F)(F)F)ccc1=O)NCc1ccc(F)cc1	-15.4	1.1	1.6	-6.6	-0.1	-6.5	/	/
CCc1ccc(/C=C2/C(=O)N(C)C(=S)N2CC(=O)OC)s1	-22.6	8.8	8.9	26.9*	0.5	-13.6	1.7	12.7
COc1ccc(OCC(O)Cn2c(=N)n(CCN3CCCCC3)c3ccccc32)cc1 (configuration not stated)	-44.9	14.2	-13.2	28.6*	6.3	-12.5	13.7	22.6*
COc1ccc(C2CC(=O)C(C=NCCN3CCOCC3)=C(O)C2)cc1 (configuration not stated)	-14.5	2.0	-13.0	23.3*	4.1	-14.6	-1.5	5.1
Cc1c(C)c2ccc(OS(C)(=O)=O)cc2oc1=O	-9.8	11.4	-2.2	-6.8	5.5	-12.8	/	/
CCCCCCn1c2c(c(=N)c3c1CCC3)CCC2	-8.9	11.1	2.7	37.4*	14.3	5.2	41.9*	45.8*
COc1cc(NC(=O)COc2cc(O)c3c(c2)OC(C)(C)CC3=O)cc(OC)c1OC	29.7	70.9*	70.1*	34.5*	10.8	82.4*	50.8*	78.9*
O=C(Nc1ccnn1C1CCN(Cc2ccc(CO)o2)CC1)c1ccccc1	-7.7	-5.4	-5.8	29.3*	0.0	-3.8	-9.4	16.0
O=C(NCCc1ccco1)C(=O)NCC1OCCCN1S(=O)(=O)c1ccc(F)cc1 (configuration not stated)	12.8	38.1	-19.7	23.7*	4.1	-9.9	-1.0	2.0
CCN(CC)c1ccc(S(=O)(=O)N2CCOCC2)cc1NC(=O)CSC(=S)N1CCCC1	-37.4	-8.7	-36.0	44.3*	-2.3	-4.1	24.4*	48.4*
Cc1cc(=O)oc(C)c1C(=O)Nc1cccc2nonc12	-17.6	21.2	-3.0	-10.4	5.7	-4.3	/	/
COc1ccc(CCN2CC3=C(C2=O)C(c2ccccc2)NC(=O)N3C)cc1OC (configuration not stated)	-12.7	11.1	0.1	10.9	8.0	-13.4	/	/
CCN(C[C@H]1N[C@@](C)(C(=O)OC)[C@H]2C(=O)N(Cc3ccccc3)C(=O)[C@@H]12)S(=O)(=O)c1ccc(C)cc1	-31.6	13.1	12.9	/	0.6	-17.4	/	/
C[C@@H]1NC(=O)[C@H](CCCN=C(N)N)NC(=O)c2cc([N+](=O)[O-])cc(I)c2OCC[C@@H](C(=O)NC(CC(=O)O)C(N)=O)NC1=O (some centres not stated)	-9.0	14.6	/	-3.1	/	1.6	/	/
N=C(N)SCc1cn(-c2ccccc2)nc1-c1ccc(Br)cc1	/	/	46.7	25.8*	78.9*	/	63.1*	89.2*
CC1(c2nnc(-c3ccncc3)o2)CC(c2c(Cl)cccc2Cl)=NO1 (configuration not stated)	-23.4	8.5	32.4	/	13.2	-5.2	/	/
Cc1nc(NC(C)c2ccccc2)c2c3c(sc2n1)CCC3 (configuration not stated)	-34.3	12.2	/	26.9*	/	-15.2	28.1*	29.4*
O=C(NN=C1CCCC1)c1ccccc1OCCOc1ccccc1	-4.3	5.4	16.8	22.1*	7.8	-21.8	14.9	27.4*
N#CCCn1cc(C=C(C#N)C#N)c(-c2ccc(Cl)cc2)n1	-7.6	30.3	-13.4	31.7*	-0.3	-2.6	12.0	2.0
C/C(=N\NC(=O)Cn1nc(C)c([N+](=O)[O-])c1C)c1ccc(Cl)s1	-23.0	11.7	-16.4	-14.9	0.9	-16.3	/	/
Cc1ccc(CSc2nnc(-c3cccc(S(=O)(=O)N4CCOCC4)c3)n2CC(C)C)cc1	-19.6	7.6	-0.1	35.1*	6.5	-10.5	19.4	25.5*
COc1ccc(NC(=O)CC2C(=O)N(c3ccc(F)cc3)C(=S)N2NC(=O)c2ccccc2)cc1 (configuration not stated)	-12.0	5.0	-7.2	-1.7	10.8	-7.5	/	/
Cn1c(Cl)nc2ccccc21	2.0	7.5	4.1	-11.7	5.5	-8.5	/	/
Clc1ccccc1/C=C/c1ccnc2ccccc12	-31.6	19.6	6.8	7.1	14.7	-38.6	-5.6	13.3
CCCCCCN1C[C@@H](O)[C@H](n2cc(COC(=O)c3ccccc3)nn2)C[C@@H]1c1ccc(OC)cc1	/	/	-18.9	/	2.5	/	/	/
SMILES	OX1R antag-1	OX1R antag-2	TAAR1 antag	GPR7 antagonist	TAAR1 agonist	CHO parental Ca	GPR7 antag cf	MCHR1 antagonist
O=C(N/N=C/c1c[nH]c2ccccc12)c1ccccc1	-10.1	-9.4	-11.2	-4.2	2.1	-3.9	/	/
COc1cc(NS(=O)(=O)c2cc3[nH]c(=O)c(=O)[nH]c3cc2C)cc(OC)c1OC	19.8	11.9	-3.8	43.3*	2.2	-3.4	4.4	4.8
O=C(CCC1CCCCC1)NCCN1C2=NC[C@@H](Cc3ccccc3)N2C[C@H]1Cc1ccc(O)cc1	-30.5	8.0	3.6	45.7*	13.6	-25.9	55.2*	29.6*
COc1cc(OC)c(S(=O)(=O)N2CCCCC2)cc1S(=O)(=O)N1CCCCC1	-15.1	3.9	19.7	47.7*	13.5	-8.8	46.3*	21.3
CCOC(=O)N1CCN(c2cc(NCCO)c([N+](=O)[O-])c3nonc23)CC1	-16.2	20.2	-2.9	-9.4	0.4	-3.9	/	/
COc1ccccc1CC(=O)NN1C(=O)c2ccccc2C1=O	12.6	5.6	7.1	-0.8	2.9	-3.4	/	/
COC(C(=O)Nc1ccc(S(=O)(=O)Nc2ccc(F)cc2)cc1)c1ccccc1 (configuration not stated)	12.3	3.5	36.8	21.6*	56.3*	8.2	51.2*	38.6*
CCOC(=O)C1CCN(S(=O)(=O)c2cc(Cl)c(C)cc2OC)CC1	-11.8	13.8	7.8	-2.3	9.8	-16.7	/	/
COc1ccc(OC)c(S(=O)(=O)N2CCC(C(=O)NC3CCCCCC3)CC2)c1	-31.5	6.3	-17.7	25.7*	0.1	-13.3	-2.5	11.8
COc1ccccc1OCCN(C#N)c1nc(N(C)C)nc(N(C)C)n1	-14.2	16.0	-8.0	11.2	1.2	-16.6	/	/
COc1ccc(CN2C(=O)CCC(C(=O)O)C2c2ccccc2)cc1 (configuration not stated)	-25.9	14.4	5.9	-3.7	1.5	-13.5	/	/
COc1cccc(-c2cnc(C(O)c3ccc(F)cc3)[nH]2)c1 (configuration not stated)	/	/	-5.1	/	1.4	/	/	/
O=C(c1cc(F)ccc1F)C1CCCN(Cc2cccn2-c2ccccn2)C1 (configuration not stated)	-33.9	20.3	-45.3	36.7*	1.4	-12.7	19.7	24.3*
Cc1occc1C(=O)Nc1cccc(C(=O)O)c1	-10.2	16.3	15.5	26.4*	17.4	-3.3	-17.3	19.7
COCCN(C(=O)c1csnn1)C(C(=O)NC1CCCC1)c1ccccc1 (configuration not stated)	-23.8	15.1	8.7	44.5*	-1.2	-17.7	1.3	-6.3
